ChEMBL document CHEMBL3272251, “Synthesis of 5-substituted uracil derivatives” (1976)

Assays:
Assay type in all cases: functional
Escherichia coli [1] = experiment: Antibacterial activity against Escherichia coli B assessed as bacterial growth at 1 mM after 20 hrs by turbidometry relative to control
Summary of the method: (§1)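 Broth culture of E. coli B or Staph. aureus at inhibitor concentration 1 × 10^-3 M. Inoculum was 2% of stock culture added to each inhibitor solution. After 20 hr incubation at 37°C, turbidity was read at 500 nm and compared with controls.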

Staphylococcus aureus [2] = experiment: Antibacterial activity against Staphylococcus aureus assessed as bacterial growth at 1 mM after 20 hrs by turbidometry relative to control; summary of the method: as §1
Escherichia coli [3] = experiment: Antibacterial activity against Escherichia coli B assessed as bacterial growth at 0.1 mM after 20 hrs by turbidometry relative to control
Summary of the method: (§2)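 Tested at 1 × 10^-4 M in broth culture, a lower level chosen for limited solubility. Each inhibitor solution received a 2% inoculum of E. coli B or Staph. aureus stock culture. Incubated 20 hr at 37°C, then growth read as turbidity at 500 nm against untreated controls.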

Staphylococcus aureus [4] = experiment: Antibacterial activity against Staphylococcus aureus assessed as bacterial growth at 0.1 mM after 20 hrs by turbidometry relative to control; summary of the method: as §2

Structure (SMILES)	Activity (Escherichia coli [1])	Activity (Staphylococcus aureus [2])	Activity (Escherichia coli [3])	Activity (Staphylococcus aureus [4])
O=C(CO)c1c[nH]c(=O)[nH]c1=O	90%	90%		
O=C(O)/C=C/c1c[nH]c(=O)[nH]c1=O			90%	90%
C[N+](C)(C)CC(=O)c1c[nH]c(=O)[nH]c1=O.[Br-]	90%	90%		
O=c1[nH]cc(-c2ncc[nH]2)c(=O)[nH]1			90%	90%
O=c1[nH]cc(-c2c[nH]cn2)c(=O)[nH]1			90%	90%
Nc1nc(-c2c[nH]c(=O)[nH]c2=O)cs1	90%	90%		
